ChEMBL document CHEMBL1130047, “Synthesis, structure, and antiproliferative activity of selenophenfurin, an inosine 5'-monophosphate dehydrogenase inhibitor analogue of selenazofurin” (J Med Chem, 1997)

What was measured:
[1] = system: MOLT-4; experiment: (§1) Compound was tested for antiproliferative activity against MOLT-4, human acute T-lymphoblastic leukemia; type: functional, cell-based
Procedure, shortened: (§2)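 Suspension leukemia/lymphoma cells in exponential growth resuspended at 1 × 10⁵ cells/mL in growth medium with various compound concentrations; viability read by MTT after 96 h at 37 °C. Growth given as percentage of untreated controls; IC50 (concentration reducing viability 50%) from linear regression.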

[2] = system: K562; experiment: Compound was tested for its influence on the GTP (guanosine triphosphate) ribonucleotide level in K562 cells; type: functional, Homo sapiens
Procedure, shortened: (§3)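 K562 cells in culture (1 × 10⁷) were incubated with 10 µM agent or saline for 2 h at 37 °C, then washed with cold saline. Extraction used cold 10% trichloroacetic acid, followed by neutralisation with 0.5 M tri-n-octylamine in freon. Nucleotides were measured by HPLC on a strong anion-exchange (SAX) column, with levels in nmol/g and % of saline control.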

[3] = system: K562; experiment: Compound was tested for its influence on the GDP (guanosine diphosphate) ribonucleotide level in K562 cells; type: functional, Homo sapiens; procedure, shortened: as §3
[4] = system: ACHN; experiment: Compound was tested for antiproliferative activity against ACHN, human renal adenocarcinoma; type: functional, cell-based
Procedure, shortened: (§4)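 Exponentially growing solid-tumour-derived cells were seeded at 5 × 10⁴ cells/mL and left to adhere for 16 h before drug addition, across a range of concentrations. Growth was expressed as % of untreated controls, and IC50 (concentration reducing cell viability by 50%) was obtained by linear regression.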

[5] = system: K562; experiment: Compound was tested for its influence on the IMP (Inosine 5`-monophosphate) ribonucleotide level in K562 cells; type: functional, Homo sapiens
Procedure, shortened: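 K562 cells (1 × 10⁷) given 10 µM agent or saline for 2 h at 37 °C, washed in cold saline, extracted with cold 10% trichloroacetic acid, neutralized with 0.5 M tri-n-octylamine in freon; IMP measured by strong anion-exchange HPLC, reported as percent of saline control (control in nmol/g).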

[6] = molecular target: T1, Inosine-5'-monophosphate dehydrogenase (IMPDH) (Homo sapiens) (UniProt P20839+P12268); experiment: Compound was tested for its effect on IMPDH (Inosine 5`-monophosphate dehydrogenase) activity in K562 cells in culture.; type: functional, cell-based; conditions: scale: (nM of XMP formed) hr-1
[7] = system: CHO-K1; experiment: Compound was tested for antiproliferative activity against CHO-K1, Chinese hamster ovary cells; type: functional, cell-based; conditions: Cricetulus griseus
Procedure, shortened: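 Solid tumor-derived adherent cells seeded at 5 × 10⁴ cells/mL in exponential growth, allowed 16 h to attach before drug addition; viability by MTT method. Growth expressed as percent of untreated controls, IC50 obtained by linear regression.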

[8] = system: CCRF-CEM; experiment: (§5) Compound was tested for antiproliferative activity against CCRF-CEM, human acute T-lymphoblastic leukemia; type: functional, cell-based; procedure, shortened: as §2
[9] = system: HeLa; experiment: Compound was tested for antiproliferative activity against HeLa, human cervix carcinoma; type: functional, cell-based; procedure, shortened: as §4
[10] = system: HT-29; experiment: Compound was tested for antiproliferative activity against HT29, human colon adenocarcinoma; type: functional, cell-based; procedure, shortened: as §4
[11] = system: K562; experiment: (§6) Compound was tested for antiproliferative activity against K562, human erythroid leukemia; type: functional, cell-based
Procedure, shortened: (§7)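 Exponentially growing cells were seeded at 1 × 10⁵ cells/mL in growth medium and exposed to various compound concentrations for 96 h at 37 °C. Viability was read by MTT. Growth at each concentration was taken as % of untreated controls, and IC50 (concentration reducing viability by 50%) was derived by linear regression.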

[12] = system: 5637; experiment: Compound was tested for antiproliferative activity against 5637, human bladder carcinoma cell line; type: functional, cell-based; procedure, shortened: as §4
[13] = system: L1210; experiment: (§8) Compound was tested for antiproliferative activity against L1210, murine lymphocytic leukemia; type: functional, cell-based; conditions: Mus musculus; procedure, shortened: as §2
[14] = system: WIL2-NS; experiment: Compound was tested for antiproliferative activity against Wil2-NS, human splenic lymphoblastoid cells; type: functional, cell-based; procedure, shortened: as §7
[15] = system: Raji; experiment: Compound was tested for antiproliferative activity against Raji, human Burkitt lymphoma; type: functional, cell-based; procedure, shortened: as §7
[16] = system: K562; experiment: Compound was tested for its influence on the GMP (guanosine monophosphate) ribonucleotide level in K562 cells; type: functional, Homo sapiens; procedure, shortened: as §3
[17] = system: CCRF-SB; experiment: (§9) Compound was tested for antiproliferative activity against CCRF-SB, human acute B-lymphoblastic leukemia; type: functional, cell-based; procedure, shortened: as §7
[18] = molecular target: T1, Inosine-5'-monophosphate dehydrogenase (IMPDH) (Homo sapiens); experiment: (§10) Compound was tested for its inhibition against IMPDH from human myelogenous leukemia in K562 cells; type: functional, cell-based; conditions: concentration not given here
[19] = system: K562; experiment: Compound was tested for its influence on the IMP (Inosine 5`-monophosphate) ribonucleotide level of K562 cells in culture; type: functional, Homo sapiens; procedure, shortened: as §3
[20] = system: L1210; experiment: as §8; type: functional, cell-based; conditions: Mus musculus; procedure, shortened: as §7; remark: listed apart in the source
[21] = molecular target: T1, Inosine-5'-monophosphate dehydrogenase (IMPDH) (Homo sapiens); experiment: Compound was tested for its effect on IMPDH (Inosine 5`-monophosphate dehydrogenase) activity in K562 cells; type: functional, cell-based; conditions: scale: (nM of XMP formed) hr-1
Procedure, shortened: (§11)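 Log-phase K562 cells (1 × 10⁶ cells/mL) were given 10 µM agent or saline for 2 h at 37 °C. They were then washed and lysed in Tris-HCl pH 7.4/NaCl/MgCl₂/0.5% NP-40/aprotinin, and the 13000g supernatant served as enzyme. The reaction ran 30 min at 37 °C, stopped by heating at 95 °C for 1 min. Radioactivity was trapped in KOH and counted by scintillation, giving nmol XMP/mg protein/h and % inhibition against saline.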

[22] = system: CHO-K1; experiment: Compound was tested for antiproliferative activity against CHO-K1, Chinese hamster ovary; type: functional, cell-based; conditions: Cricetulus griseus; procedure, shortened: as §4
[23] = molecular target: T1, Inosine-5'-monophosphate dehydrogenase (IMPDH) (Homo sapiens); experiment: as §10; type: functional, cell-based; conditions: concentration not given here; procedure, shortened: as §11; remark: listed apart in the source
[24] = system: MOLT-4; experiment: as §1; type: functional, cell-based; procedure, shortened: as §7; remark: listed apart in the source
[25] = system: CCRF-CEM; experiment: as §5; type: functional, cell-based; procedure, shortened: as §7; remark: listed apart in the source
[26] = molecular target: T1, Inosine-5'-monophosphate dehydrogenase (IMPDH) (Homo sapiens); experiment: Compound was tested for its inhibition against IMPDH from human myelogenous leukemia K562 cells in culture.; type: functional, cell-based; conditions: concentration not given here
[27] = system: CCRF-SB; experiment: as §9; type: functional, cell-based; procedure, shortened: as §2; remark: listed apart in the source
[28] = molecular target: T1, Inosine-5'-monophosphate dehydrogenase (IMPDH) (Homo sapiens); experiment: Compound was tested for its effect on IMPDH (Inosine 5`-monophosphate dehydrogenase) activity of K562 cells in culture.; type: functional, cell-based; conditions: scale: (nM of XMP formed) hr-1
[29] = system: K562; experiment: as §6; type: functional, cell-based; procedure, shortened: as §2; remark: listed apart in the source

T1 sequence (P20839 whole entry, looked up, other chains not shown): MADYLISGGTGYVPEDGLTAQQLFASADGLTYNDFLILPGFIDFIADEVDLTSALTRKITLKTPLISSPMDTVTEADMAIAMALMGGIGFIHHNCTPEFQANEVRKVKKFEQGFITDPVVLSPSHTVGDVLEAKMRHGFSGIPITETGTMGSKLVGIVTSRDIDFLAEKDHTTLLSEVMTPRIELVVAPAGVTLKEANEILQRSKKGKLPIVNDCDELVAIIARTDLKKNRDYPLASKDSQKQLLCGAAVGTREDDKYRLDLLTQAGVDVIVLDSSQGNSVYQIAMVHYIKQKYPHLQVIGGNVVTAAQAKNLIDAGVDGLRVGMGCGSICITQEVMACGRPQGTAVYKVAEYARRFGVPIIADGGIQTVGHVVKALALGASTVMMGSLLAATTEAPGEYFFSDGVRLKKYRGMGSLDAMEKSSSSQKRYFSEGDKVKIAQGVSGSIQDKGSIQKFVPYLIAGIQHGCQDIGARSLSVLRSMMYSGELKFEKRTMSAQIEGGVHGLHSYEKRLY

Row | IC50 [1] [µM] | IC50 [8] [µM] | IC50 [13] [µM] | SMILES | Control [2] [%] | Control [3] [%] | IC50 [4] [µM] | Control [5] [%] | IC50 [7] [µM] | IC50 [9] [µM] | IC50 [10] [µM] | IC50 [11] [µM] | IC50 [12] [µM] | IC50 [14] [µM] | IC50 [15] [µM] | Control [16] [%] | IC50 [17] [µM] | IC50 [20] [µM] | IMPDH activity [21] | IC50 [22] [µM] | inhibition [23] [%] | also measured
1 | 2.9 | 3.5 | 1.7 | NC(=O)c1csc([C@@H]2O[C@H](CO)[C@@H](O)[C@H]2O)c1 | 60 | 66 | 79 | 703 | 55 | 90 | 40 | 2.3 | 17 | 5.8 | 8.7 | 0 | 6.4 | – | – | – | – | IMPDH activity [6]: 2.62; inhibition [18]: 52%
2 | – | – | – | NC(=O)c1c[se]c([C@@H]2O[C@H](CO)[C@@H](O)[C@H]2O)n1 | 50 | 59 | 13.8 | – | – | 7.9 | 7.7 | 0.5 | 2.3 | 1.2 | 1.6 | 0 | 1.5 | 0.5 | 1.01 | 0.6 | 80 | Control [19]: 1043%; IC50 [24]: 0.6 µM; IC50 [25]: 1.2 µM
3 | – | – | – | NC(=O)c1c[se]c([C@@H]2O[C@H](CO)[C@@H](O)[C@H]2O)c1 | 42 | 61 | 9.9 | 1464 | – | 6.4 | 3.5 | 0.45 | 1.2 | 0.7 | 0.9 | 0 | 0.9 | 0.3 | 1.06 | 2.9 | 76 | IC50 [24]: 0.3 µM; IC50 [25]: 0.3 µM
4 | 5.2 | 10 | 2.9 | NC(=O)c1csc([C@@H]2O[C@H](CO)[C@@H](O)[C@H]2O)n1 [TIAZOFURIN] | 55 | 89 | > 100 | 1033 | 6.4 | 100 | 100 | – | 24 | 5.7 | 8.2 | 0 | – | – | – | – | – | inhibition [26]: 59%; IC50 [27]: 7.5 µM; IMPDH activity [28]: 2.07; IC50 [29]: 2.5 µM
